Drawing on ChEMBL document CHEMBL1154422, “First characterization of heterogeneous resistance to imipenem in invasive nontypeable Haemophilus influenzae isolates” (2007), this text covers MIC and Activity for five compounds.

Test [1] relates to Haemophilus influenzae. Briefly: Antimicrobial activity against Haemophilus influenzae Rd transformed with ftsI gene from imipenem-resistant invasive nontypeable Haemophilus influenzae isolate 183 by Etest. In kind it is functional. In outline: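 Recipient strain Rd (ATCC 51907) was electroporated with the PCR-amplified full-length ftsI gene plus flanking DNA from strain 183, then selected on HTM agar with 4 μg/ml imipenem. Imipenem MIC was then read by Etest on HTM agar per CLSI, in triplicate on separate days, and reported as a range.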

For test [2], the system named is Haemophilus influenzae. Briefly: Antimicrobial activity against imipenem-resistant invasive nontypeable Haemophilus influenzae isolate 184 by Etest. In kind it is functional. In outline:
(§1)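 Imipenem MIC read by Etest on Haemophilus test medium (HTM) agar following CLSI guidelines; inoculum about 3 × 10^8 to 4 × 10^8 CFU/ml. H. influenzae ATCC 49247 and ATCC 10211 served as quality controls. Interpretation used CLSI breakpoints. Strains were maintained on Vitox-supplemented chocolate agar at 37°C with 5% CO2.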

Test [3] has as its system Haemophilus influenzae. Briefly: Antimicrobial activity against imipenem-susceptible invasive nontypeable Haemophilus influenzae isolate 187 by Etest. In kind it is functional. A digest of the protocol:
as §1

Test [4] relates to Haemophilus influenzae. The experiment in a line: Antimicrobial activity against imipenem-susceptible invasive nontypeable Haemophilus influenzae isolate 244 by Etest. Type of test: functional. A digest of the protocol:
as §1

Test [5] has as its system Haemophilus influenzae. Briefly: Antimicrobial activity against imipenem-susceptible invasive nontypeable Haemophilus influenzae isolate 248 by Etest. In kind it is functional. A digest of the protocol: as §1
In test [6] the test system is Haemophilus influenzae. Briefly: Antimicrobial activity against imipenem-resistant invasive nontypeable Haemophilus influenzae isolate 183 by Etest. In kind it is functional. A digest of the protocol: as §1
Test [7] relates to Haemophilus influenzae. Briefly: Antimicrobial activity against imipenem-susceptible invasive nontypeable Haemophilus influenzae isolate 251 by Etest. In kind it is functional. A digest of the protocol:
(§2)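 Etest MIC on Haemophilus test medium (HTM) agar plates following CLSI guidelines, with a high inoculum (3 × 10^8 to 4 × 10^8 CFU/ml). Strains were maintained on Vitox-supplemented chocolate agar at 37°C with 5% CO2. H. influenzae ATCC 49247 and ATCC 10211 served as quality controls. Interpretation used CLSI breakpoints.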

The subject of test [8] is Haemophilus influenzae. The experiment in a line: Antimicrobial activity against imipenem-susceptible Haemophilus influenzae Rd by Etest. Type of test: functional. A digest of the protocol: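 Etest MIC on HTM agar per CLSI, inoculum 3 × 10^8 to 4 × 10^8 CFU/ml, with strains grown on Vitox-supplemented chocolate agar at 37°C with 5% CO2. Imipenem and ampicillin MICs were tested in triplicate on separate days and reported as the range. ATCC 49247 and ATCC 10211 were the quality controls.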

The subject of test [9] is Haemophilus influenzae. The experiment in a line: Antimicrobial activity against imipenem-resistant invasive nontypeable Haemophilus influenzae isolate 183 at 1.56 uM by Etest. In kind it is functional, organism-based. A digest of the protocol:
(§3)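 CCCP was made up as a 100 mM DMSO stock and added to HTM agar at final 3.12, 1.56, 0.781 or 0.390 μM. Imipenem Etest was run on these plates per CLSI on HTM agar.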

For test [10], the system named is Haemophilus influenzae. The experiment in a line: Antimicrobial activity against imipenem-resistant invasive nontypeable Haemophilus influenzae isolate 183 by Etest in presence of 0.390 uM efflux pump inhibitor carbonyl cyanide m-chlorophenyl-hydrazone. In kind it is functional, organism-based. In outline: as §3
For test [11], the system named is Haemophilus influenzae. Briefly: Antimicrobial activity against imipenem-resistant invasive nontypeable Haemophilus influenzae isolate 184 by standard broth dilution method. Type of test: functional. In outline:
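Broth dilution MIC per CLSI standard procedure. Inoculum 5 × 10^5 CFU/ml, lower than the Etest inoculum. Strain first grown on Vitox-supplemented chocolate agar at 37°C with 5% CO2. Beta-lactamase checked by nitrocefin stick test.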
(Dilution methods test growth across graded concentrations, often in twofold steps.)

The subject of test [12] is Haemophilus influenzae. The experiment in a line: Antimicrobial activity against imipenem-resistant invasive nontypeable Haemophilus influenzae isolate 184 by Etest in presence of 0.781 uM efflux pump inhibitor carbonyl cyanide m-chlorophenyl-hydrazone. In kind it is functional, organism-based. In outline: as §3
In test [13] the test system is Haemophilus influenzae. The experiment in a line: Antimicrobial activity against imipenem-resistant invasive nontypeable Haemophilus influenzae isolate 183 by Etest in presence of 0.781 uM efflux pump inhibitor carbonyl cyanide m-chlorophenyl-hydrazone. In kind it is functional, organism-based. A digest of the protocol:
as §3

In test [14] the test system is Haemophilus influenzae. The experiment in a line: Antimicrobial activity against Haemophilus influenzae ATCC 10211 by Etest. Type of test: functional. In outline:
as §2

Test [15] has as its system Haemophilus influenzae. Briefly: Antimicrobial activity against imipenem-resistant invasive nontypeable Haemophilus influenzae isolate 183 by standard broth dilution method. In kind it is functional. In outline:
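Imipenem MIC by CLSI standard broth dilution method; inoculum 5 × 10^5 CFU/ml.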

Test [16] deals with Haemophilus influenzae. Briefly: Antimicrobial activity against imipenem-resistant invasive nontypeable Haemophilus influenzae isolate 184 by Etest in presence of 0.390 uM efflux pump inhibitor carbonyl cyanide m-chlorophenyl-hydrazone. Type of test: functional, organism-based. In outline:
as §3

Test [17] deals with Haemophilus influenzae. Briefly: Antimicrobial activity against imipenem-resistant invasive nontypeable Haemophilus influenzae isolate 184 at 1.56 uM by Etest. In kind it is functional, organism-based. A digest of the protocol:
as §3

≈ marks a conversion by molar mass, not a printed value. Calls of active or inactive are those of the source. No cut-off for these calls is given here.

As for `CC1(C)S[C@@H]2[C@H](NC(=O)[C@H](N)c3ccccc3)C(=O)N2[C@H]1C(=O)O` [AMPICILLIN], the MIC was 0.38 µg/mL (≈ 1.09 µM) in the test with Haemophilus influenzae [1]; 0.5 µg/mL (≈ 1.43 µM) against Haemophilus influenzae [2]; 0.19 µg/mL (≈ 0.544 µM) against Haemophilus influenzae [3]; 0.25 µg/mL (≈ 0.715 µM) in the test on Haemophilus influenzae [4]; 0.125 µg/mL (≈ 0.358 µM) against Haemophilus influenzae [5]; 0.75 µg/mL (≈ 2.15 µM) in the test with Haemophilus influenzae [6]. Moreover, the MIC in the test with Haemophilus influenzae [7] worked out at 0.125 µg/mL (≈ 0.358 µM); against Haemophilus influenzae [8] it was 0.064 µg/mL (≈ 0.183 µM).
For `CO/N=C(\C(=O)N[C@@H]1C(=O)N2C(C(=O)O)=C(COC(C)=O)CS[C@H]12)c1csc(N)n1` [CEFOTAXIME], the MIC was determined as 0.125 µg/mL (≈ 0.274 µM) against Haemophilus influenzae [2]; 0.047 µg/mL (≈ 0.103 µM) against Haemophilus influenzae [3]; 0.016 µg/mL (≈ 0.0351 µM) in the test with Haemophilus influenzae [4]; 0.016 µg/mL (≈ 0.0351 µM) in the test with Haemophilus influenzae [5]; 0.047 µg/mL (≈ 0.103 µM) in the test with Haemophilus influenzae [6]; 0.016 µg/mL (≈ 0.0351 µM) against Haemophilus influenzae [7]. For the same compound, the MIC with Haemophilus influenzae [8] amounted to 0.5 µg/mL (≈ 1.1 µM).
`CO/N=C(\C(=O)N[C@@H]1C(=O)N2C(C(=O)O)=C(CSc3nc(=O)c(O)nn3C)CS[C@H]12)c1csc(N)n1` [CEFTRIAXONE]: the MIC with Haemophilus influenzae [1] was less than 0.016 µg/mL; in the test on Haemophilus influenzae [6], 0.032 µg/mL (≈ 0.0577 µM); in the test with Haemophilus influenzae [8], less than 0.016 µg/mL.
As for `O=C(N[C@H](CO)[C@H](O)c1ccc([N+](=O)[O-])cc1)C(Cl)Cl` [CHLORAMPHENICOL], the MIC came to 0.5 µg/mL (≈ 1.55 µM) against Haemophilus influenzae [2]; 0.38 µg/mL (≈ 1.18 µM) against Haemophilus influenzae [3]; 0.38 µg/mL (≈ 1.18 µM) in the test with Haemophilus influenzae [4]; 0.38 µg/mL (≈ 1.18 µM) against Haemophilus influenzae [5]; 0.38 µg/mL (≈ 1.18 µM) against Haemophilus influenzae [6]; 0.25 µg/mL (≈ 0.774 µM) in the test on Haemophilus influenzae [7].
Take `C[C@@H](O)[C@H]1C(=O)N2C(C(=O)O)=C(SCCNC=N)C[C@H]12` [IMIPENEM ANHYDROUS]: the MIC with Haemophilus influenzae [1] was 4 µg/mL (≈ 13.4 µM); with Haemophilus influenzae [2], not below 32 µg/mL; against Haemophilus influenzae [11], 1 µg/mL (≈ 3.34 µM); against Haemophilus influenzae [14] it was 1.5 µg/mL (≈ 5.01 µM); with Haemophilus influenzae [3], 1.5 µg/mL (≈ 5.01 µM); with Haemophilus influenzae [4] it was 0.5 µg/mL (≈ 1.67 µM). Also, the MIC was 0.25 µg/mL (≈ 0.835 µM) against Haemophilus influenzae [5]; not below 32 µg/mL against Haemophilus influenzae [6]; 0.5 µg/mL (≈ 1.67 µM) with Haemophilus influenzae [7]; 2 µg/mL (≈ 6.68 µM) in the test with Haemophilus influenzae [15]; 0.38 µg/mL (≈ 1.27 µM) in the test with Haemophilus influenzae [8]. For the same compound, the outcome in the test with Haemophilus influenzae [9] and in the test with Haemophilus influenzae [17] was inactive. For the same compound, the outcome in the test on Haemophilus influenzae [10], in the test with Haemophilus influenzae [12], in the test with Haemophilus influenzae [13] and in the test on Haemophilus influenzae [16] was Active.
